PLAP act: human PLAP activation | P05187 | purified PLAP enzyme, luminescent substrate read-out; active compounds read high | activation fold at 20 µM | actives 1.2% (n = 96,000) | AID 696; in the data active means activation fold above about 2
HePTP inhibitor: blocks human HePTP tyrosine phosphatase; P35236; actives 0.64% (n = 110,000); inhibition, % at 20 µM; recombinant HePTP phosphatase activity, OD absorbance; in the data active means inhibition above about 50%;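 further: plate controls were vehicle for no effect and reference inhibitor for full effect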
Target sequence (P35236 whole entry, looked up): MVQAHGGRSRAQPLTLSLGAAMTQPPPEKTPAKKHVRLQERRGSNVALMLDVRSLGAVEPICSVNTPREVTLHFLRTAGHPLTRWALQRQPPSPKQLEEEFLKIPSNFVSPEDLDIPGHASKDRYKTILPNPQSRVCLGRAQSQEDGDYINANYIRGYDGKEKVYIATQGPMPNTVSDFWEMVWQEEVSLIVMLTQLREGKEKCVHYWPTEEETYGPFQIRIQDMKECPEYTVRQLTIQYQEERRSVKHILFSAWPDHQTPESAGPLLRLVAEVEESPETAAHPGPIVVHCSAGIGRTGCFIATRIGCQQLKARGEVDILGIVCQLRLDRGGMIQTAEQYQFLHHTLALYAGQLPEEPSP
PostGolgi yeast: growth inhibition of a yeast mutant, post-Golgi transport screen. post-Golgi transport phenotypic cell assay. inhibition, % at 10 µM. actives 0.9% (n = 98,000);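 further: yeast cells grown in 1536-well plates; yeast grown about 18 h at 30C before absorbance read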
PostGolgi ctrl: growth of the yeast control strain, post-Golgi counter-screen. efflux-deficient yeast background strain, growth absorbance A615, 16 h. inhibition, % at 10 µM. actives 5% (n = 98,000). AID 738
tolC growth inh: blocks growth of E. coli BW25113 tolC mutant; actives 2.2% (n = 65,000); OD615; growth inhibition, % at 10 µM (by protocol);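 active means growth inhibition at or above a cutoff equal to the mean over every tested compound plus 3 SD, cut at about 60% in these data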;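 further: growth measured after 20 h incubation at 37 °C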
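System: E. coli ΔtolC::kan strain BW25113; Buffer or medium: LB broth supplemented with 50 µg/mL kanamycin; Compound: 10 µM final, single dose; Incubation: bacterial growth with compound for 20 h at 37 °C; Signal: A615 absorbance measurement; Evaluation: growth inhibition in percent.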
E coli WT exp: E. coli BW25113 growth inhibition, expanded screen. OD600 absorbance. AID 710. actives 0.15% (n = 98,000). growth inhibition, % at 100 µM;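 active means growth inhibition above about 50% at one test dose, limit read from the data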;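 further: growth measured after 20 h incubation at 37 °C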
* hit, by the source's call; · = no result shown. Rows were chosen to be rich in hits. Some 5.5% of all compounds tested hit in one or more screens of this group. Unless noted, no stated cut-off is given here; in the data, active means inhibition above about 30%; inactive means the rest.

SMILES | PLAP act | HePTP inhibitor | PostGolgi yeast | PostGolgi ctrl | tolC growth inh | E coli WT exp
CC(C)CNC(=O)c1c(N)n(Cc2ccco2)c2nc3ccccc3nc12 | 1.7 | · | 3 | 55* | · | -10
COCCOC(=O)c1c(N)n(Cc2ccco2)c2nc3ccccc3nc12 | · | 3 | · | · | 13 | ·
CCC1(C)CC(CCNCc2ccccc2)(c2ccc(C)cc2)CCO1 (stereo unspecified) | · | 2 | · | · | · | ·
CCC1(c2ccccc2)C(=O)NC(=O)N(C(=O)c2ccccc2Cl)C1=O (stereo unspecified) | · | -9 | · | · | · | ·
NC1CCCCC1N=Cc1c(O)n(Cc2ccc(F)cc2)c(=O)[nH]c1=O (stereo unspecified) | 2.8* | 12 | 20 | 10 | 13 | -7
CCOc1ccc(N2C(=O)/C(=C/c3ccc(Br)o3)C(=O)NC2=S)cc1 | · | 101* | · | · | · | ·
CC(C)(C)n1c(O)c(C=Nc2ccc3c(c2)CCC3)c(=O)[nH]c1=O | 1.6 | 6 | 1 | 45* | 82* | -2
Cc1ccc(-n2c(O)c(C=NC3CCCCC3N)c(=O)[nH]c2=O)cc1C (stereo unspecified) | 2.2* | -3 | 10 | -3 | 0 | 7
O=C(c1cccs1)c1cn(Cc2ccccc2Cl)c2ccccc12 | 0.7 | · | 28 | 1 | · | -12
Cc1c(Cl)c([N+](=O)[O-])nn1CC(=O)Nc1ccc(Cl)cc1C(=O)c1ccccc1 | · | -7 | · | · | · | ·
COC(=O)C(O)(c1ccc(NC(=S)NC(=O)c2ccccc2)cc1)C(F)(F)F (stereo unspecified) | 0.9 | · | 4 | 33* | · | 10
CCCCn1c(=O)c(C(=O)Nc2ccccc2S(N)(=O)=O)c(O)c2ccccc21 | 1 | 3 | 12 | 25 | 98* | -4
O=C1C(=O)c2ccccc2-c2ccccc21 | 0.8 | · | 7 | 38* | · | 30
CCCCn1c(=O)c(C(=O)Nc2ccccc2Br)c(O)c2ccccc21 | · | -6 | · | · | · | ·
Clc1ccc(CSC(Cn2ccnc2)c2ccc(Cl)cc2Cl)cc1 (stereo unspecified) | · | 10 | · | · | 10 | ·
COc1ccccc1/C=C1/C(=N\O)C2CCN1CC2 | · | -4 | · | · | · | ·
Cc1ccc(-n2c(=O)[nH]c3ccccc3c2=O)cc1 | · | -1 | · | · | · | ·
O=C1C2CCN(CC2)C1Cc1ccc(OCCOc2ccccc2)cc1 (stereo unspecified) | 1.4 | -1 | 1 | 43* | -5 | 4
COc1ccccc1/C=C1/C(=O)C2CCN1CC2 | · | 7 | · | · | · | ·
CCCCn1c(O)c(C(CC)=NCc2ccc3c(c2)OCO3)c(=O)[nH]c1=O | 0.9 | 5 | 5 | 55* | 14 | 5
C=CCn1c(O)c(C(CC)=NCCCO)c(=O)[nH]c1=O | 0.9 | -8 | 5 | 10 | -1 | -4
COc1cc(OC)c(OC)cc1C=C1C(=O)NC(=S)NC1=O | · | 7 | · | · | · | ·
O=c1cccc2n1CC1CC2CN(S(=O)(=O)c2ccccc2)C1 (stereo unspecified) | 1 | · | 43* | 3 | · | 4
Cc1ccccc1N1C(=O)/C(=C/c2ccc(OCc3cccc(C(=O)O)c3)cc2)C(=O)NC1=S | · | 48 | · | · | · | ·
CCCCCCCSc1cc(OC)c(CCN(C)C)cc1OC | 1.4 | · | 4 | 84* | · | 67*
SMILES | PLAP act | HePTP inhibitor | PostGolgi yeast | PostGolgi ctrl | tolC growth inh | E coli WT exp
O=C1C2CCN(CC2)C1Cc1ccccc1O (stereo unspecified) | 1 | 7 | 2 | 0 | · | -3
N#Cc1ccccc1Cn1cc(C(=O)c2cccs2)c2ccccc21 | 0.9 | 9 | 57* | -2 | 4 | -8
Cc1ccccc1-n1c(/C=C/c2ccc(Br)cc2)nc2ccccc2c1=O | · | -11 | · | · | · | ·
C=CCOc1ccc(/C=C2\C(=O)NC(=O)N(CC=C)C2=O)cc1OC | · | 4 | · | · | · | ·
C=CCn1c(O)c(C(CC)=NCc2cc(OC)cc(OC)c2)c(=O)[nH]c1=O | 1.3 | 2 | 0 | 34* | 24 | 5
O=C1C(c2ccccc2)=C(N2CC2)c2ccccc21 | 0.7 | · | 0 | 12 | · | -5
COC(=O)c1c(NC(=O)C23CC4CC(CC(C4)C2)C3)sc2c1CCCC2 | · | 1 | · | · | · | ·
CCOc1ccc2ccccc2c1/C=C1\C(=O)NC(=S)N(c2ccccc2)C1=O | · | 11 | · | · | · | ·
C1=C(CCNCc2ccccc2)CCCC1 | 0.7 | · | -6 | 8 | · | 94*
Cc1ccc(N2C(=O)NC(=O)/C(=C/c3ccc(OC(=O)c4cccs4)cc3)C2=O)cc1 | 1 | · | 1 | 32* | · | 2
Clc1ccc(COC(Cn2ccnc2)c2ccc(Cl)cc2Cl)cc1 (stereo unspecified) | · | 13 | · | · | 100* | ·
O=C(Oc1c(Cl)cc(Cl)c2ccccc12)N1CCCCC1 | 0.9 | · | -5 | 37* | · | 0
CC(=O)c1cc(F)c(N2CCN(C)CC2)cc1C | · | -12 | · | · | · | ·
CCCCn1c(O)c(C=NC2CCCCC2N)c(=O)[nH]c1=O (stereo unspecified) | 1.5 | -10 | -8 | 2 | -13 | 6
CN1C(=O)NC(=O)/C(=C/c2ccc(-c3ccc([N+](=O)[O-])cc3)o2)C1=O | · | -4 | · | · | · | ·
CCN(c1ccc(C(O)(C(=O)OC)C(F)(F)F)cc1)S(=O)(=O)c1ccc(C)cc1 (stereo unspecified) | 1.1 | · | -2 | 35* | · | 1
CCCCc1nc2ccccc2c(=O)n1-c1ccc(O)cc1 | · | 10 | 1 | -1 | -2 | 5
O=C1NC(=S)NC(=O)C1=Cc1cccc(OS(=O)(=O)c2ccc3ccccc3c2)c1 | · | 8 | · | · | · | ·
CC(C)OC(=O)c1c(N)n(Cc2ccco2)c2nc3ccccc3nc12 | · | 0 | 9 | 35* | 8 | 8
Cc1cccc(N2C(=O)NC(=O)C(=Cc3ccco3)C2=O)c1 | · | 16 | · | · | · | ·
O=C(Nc1cccnc1)c1c(O)c2c(n(Cc3ccccc3)c1=O)CCCC2 | 1.2 | 8 | -1 | 38* | 36 | -7
O=C1NC(=O)N(c2cccc(Br)c2)C(=O)/C1=C/c1ccco1 | · | 102* | · | · | · | ·
CN1C(=O)NC(=O)/C(=C/c2ccc(Br)o2)C1=O | · | 76* | · | · | · | ·
CN1CCC(N2CC3CC(C2)c2cccc(=O)n2C3)CC1 (stereo unspecified) | 1.4 | 7 | · | · | -16 | ·
CCCC1COC(Cn2cncn2)(c2ccc(Cl)cc2Cl)O1 (stereo unspecified) | 1.3 | · | 85* | 96* | · | 7
SMILES | PLAP act | HePTP inhibitor | PostGolgi yeast | PostGolgi ctrl | tolC growth inh | E coli WT exp
O=C(c1cc(-c2ccc(Cl)cc2)n(-c2ccc(Cl)cc2Cl)n1)N1CCOCC1 | 1.2 | · | 6 | 33* | · | -1
C=CCn1c(O)c(C(CC)=NCCC2=CCCCC2)c(=O)[nH]c1=O | 0.9 | · | 4 | 38* | · | 4
COC(=O)C(O)(c1ccc(N(C)S(=O)(=O)c2ccccc2)cc1)C(F)(F)F (stereo unspecified) | 1.2 | 5 | -1 | -1 | 18 | -8
CCOc1ccc(-n2c(CC)nc3ccccc3c2=O)cc1 | 1 | 10 | 7 | 31* | -4 | 3
Nc1c(C(=O)NC2CCCC2)c2nc3ccccc3nc2n1CC1CCCO1 (stereo unspecified) | 1.6 | 11 | -2 | 62* | 15 | -8
CCOC(=O)C(O)(c1ccc(N(CC)S(=O)(=O)c2ccc(C)cc2)cc1)C(F)(F)F (stereo unspecified) | 1 | · | -13 | 1 | · | -12
